Assay results as given in ChEMBL document CHEMBL1152827, “Bis-pyrazolines: synthesis, characterization and antiamoebic activity as inhibitors of growth of Entamoeba histolytica” (Eur J Med Chem, 2009).

Experiments:
Entamoeba histolytica = test: Antiamoebic activity against Entamoeba histolytica HM-1:IMSS trophozoites after 72 hrs by microdilution method; format: functional, organism-based
How it was run: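 E. histolytica HM1:IMSS trophozoites grown in TYIS-33 medium. Compounds dissolved in DMSO, diluted in medium to 1 mg/ml, then two-fold serial dilutions. Inoculum 1.7 × 10⁴ organisms/well. Plates gassed with N₂ and held at 37 °C for 72 h. Amoebae fixed in cold MeOH and stained with eosin, dye released with 0.1 N NaOH, OD read at 490 nm. Percent inhibition plotted against log dose; IC50 from linear regression.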

[1] = Cytotoxicity against human kidney epithelial cells after 44 hrs by MTT assay; format: cell-based; conditions: Epithelial cell
[2] = Selectivity index, ratio of IC50 for human kidney epithelial cells to IC50 for Entamoeba histolytica HM-1:IMSS trophozoites; set-up: species or system Epithelial cell
How it was run: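 Safety index calculated as IC50 in human kidney epithelial cells (MTT, 44 h plus 4 h) divided by IC50 against E. histolytica HM1:IMSS (72 h eosin-stained microdilution assay).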

IC50 (Entamoeba histolytica)	SMILES	IC50 [1]	Ratio IC50 [2]
920 nM	S=C(NC1CCCCCCC1)N1N=C(c2ccccc2)CC1c1ccc(C2CC(c3ccccc3)=NN2C(=S)NC2CCCCCCC2)cc1 (configuration not stated)	> 90 µM	>97.8
–	Cc1ncc([N+](=O)[O-])n1CCO [METRONIDAZOLE]	> 100 µM	>55.55
> 1800 nM	Cc1cccc(NC(=S)N2N=C(c3ccccc3)CC2c2ccc(C3CC(c4ccccc4)=NN3C(=S)Nc3cccc(C)c3)cc2)c1 (configuration not stated)	> 90 µM	>50
620 nM	Fc1ccc(NC(=S)N2N=C(c3ccccc3)CC2c2ccc(C3CC(c4ccccc4)=NN3C(=S)Nc3ccc(F)cc3F)cc2)c(F)c1 (configuration not stated)	> 90 µM	>145
1570 nM	NC(=S)N1N=C(c2ccccc2)CC1c1ccc(C2CC(c3ccccc3)=NN2C(N)=S)cc1 (configuration not stated)	> 90 µM	>57.3
> 1800 nM	S=C(N1CCCC1)N1N=C(c2ccccc2)CC1c1ccc(C2CC(c3ccccc3)=NN2C(=S)N2CCCC2)cc1 (configuration not stated)	> 90 µM	>50
> 1800 nM	S=C(NC1CCCC1)N1N=C(c2ccccc2)CC1c1ccc(C2CC(c3ccccc3)=NN2C(=S)NC2CCCC2)cc1 (configuration not stated)	> 90 µM	>50
420 nM	O=[N+]([O-])c1ccc(NC(=S)N2N=C(c3ccccc3)CC2c2ccc(C3CC(c4ccccc4)=NN3C(=S)Nc3ccc([N+](=O)[O-])cc3)cc2)cc1 (configuration not stated)	> 90 µM	>214
> 1800 nM	Cc1ccc(NC(=S)N2N=C(c3ccccc3)CC2c2ccc(C3CC(c4ccccc4)=NN3C(=S)Nc3ccc(C)cc3)cc2)cc1 (configuration not stated)	> 90 µM	>50
> 1800 nM	CN(Cc1ccccc1)C(=S)N1N=C(c2ccccc2)CC1c1ccc(C2CC(c3ccccc3)=NN2C(=S)N(C)Cc2ccccc2)cc1 (configuration not stated)	> 90 µM	>50
1160 nM	S=C(NC1CCCCC1)N1N=C(c2ccccc2)CC1c1ccc(C2CC(c3ccccc3)=NN2C(=S)NC2CCCCC2)cc1 (configuration not stated)	> 90 µM	>77.6
